Data from ChEMBL document CHEMBL3792302, “N-Phenyl indole derivatives as AT1 antagonists with anti-hypertension activities: Design, synthesis and biological evaluation” (Eur J Med Chem, 2016).
Activity calls are given as the source filed them. The calls are words filed in the database; no cut-off is given here.

Legend:
[1] = (§1) Displacement of [125I]-Sar1,Ile8-angiotensin 2 from AT1 receptor in Sprague-Dawley rat vascular smooth muscle cells after 150 mins by gamma counting analysis
Outline: (§2)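 Competition radioligand binding to the AT1 receptor was run on vascular smooth muscle cells with [125I]-AII as the labelled ligand. Affinity is reported as IC50 and Ki, given as ± SEM.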

Rattus norvegicus [2] = organism: Rattus norvegicus; test: as §1; outline: as §2
Rattus norvegicus [3] = test: Antihypertensive activity in SHR rat assessed as reduction in mean blood pressure at 10 mg/kg, po measured upto 24 hrs post dosing; assay type: functional
Outline: (§3)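 Spontaneously hypertensive rats received test agents orally at 5 or 10 mg/kg, with losartan and telmisartan at 10 mg/kg as references. Mean blood pressure was tracked for over 24 h after dosing and compared with a negative control group. Significance versus control was set at p<0.05 and p<0.01.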

Rattus norvegicus [4] = test: Antihypertensive activity in SHR rat assessed as reduction in mean blood pressure at 5 mg/kg, po measured upto 24 hrs post dosing; assay type: functional, organism-based; outline: as §3
Mus musculus [5] = test: Acute toxicity in ICR mouse assessed as mobility at 384 mg/kg, ig administered daily for 2 weeks measured during compound dosing; assay type: organism-based; conditions: in vivo, po, 336 h
Outline: (§4)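 Mice were given single-compound dose groups of 307.20, 384.00, 480.00, 600.00, 750.00 and 937 mg/kg. Body weight of survivors was checked after 2 weeks. Mortality (%) was scored per dose group, and LD50 with 95% confidence interval was derived from log(dose) versus mortality.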

[6] = Acute toxicity in ICR mouse assessed as mortality at 307.20 mg/kg, ig administered daily for 2 weeks measured during compound dosing; assay type: organism-based; conditions: in vivo, po, 307.2 mg/kg; outline: as §4
[7] = Acute toxicity in intragastrically dosed ICR mouse assessed as mortality administered daily for 2 weeks measured during compound dosing; assay type: organism-based; conditions: in vivo, po; outline: as §4
Mus musculus [8] = test: Acute toxicity in ICR mouse assessed as aggressiveness at 384 mg/kg, ig administered daily for 2 weeks measured during compound dosing; assay type: organism-based; conditions: in vivo, po, 336 h; outline: as §4
Mus musculus [9] = test: Acute toxicity in ICR mouse assessed as skin changes at 307.20 mg/kg, ig administered daily for 2 weeks measured during compound dosing; assay type: organism-based; conditions: in vivo, po, 307.2 mg/kg, 336 h; outline: as §4
Mus musculus [10] = test: Acute toxicity in ICR mouse assessed as change in body weight at 307.20 to 937 mg/kg, ig administered daily for 2 weeks during compound dosing; assay type: organism-based; conditions: in vivo, po, 336 h; outline: as §4
Rattus norvegicus [11] = test: Antihypertensive activity in SHR rat assessed as reduction in mean blood pressure at 10 mg/kg, po measured after 6 hrs post dosing; assay type: functional; outline: as §3
[12] = Acute toxicity in ICR mouse assessed as mortality at 384 mg/kg, ig administered daily for 2 weeks measured during compound dosing; assay type: organism-based; conditions: in vivo, po; outline: as §4
Mus musculus [13] = test: Acute toxicity in ICR mouse assessed as respiratory movements at 384 mg/kg, ig administered daily for 2 weeks measured during compound dosing; assay type: organism-based; conditions: in vivo, po, 336 h; outline: as §4
[14] = Acute toxicity in ICR mouse assessed as mortality at 750 mg/kg, ig administered daily for 2 weeks measured during compound dosing; assay type: organism-based; conditions: in vivo, po; outline: as §4
Mus musculus [15] = test: Acute toxicity in ICR mouse assessed as hyperthyroidism at 480 to 937 mg/kg, ig administered daily for 2 weeks measured after 6 hrs post last dose; conditions: in vivo, po
Rattus norvegicus [16] = test: Antihypertensive activity in po dosed SHR rat assessed as reduction in mean blood pressure measured upto 24 hrs post dosing; assay type: functional, organism-based
Outline: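 In spontaneously hypertensive rats, test compounds were given orally at 5 and 10 mg/kg, with losartan and telmisartan references at 10 mg/kg. Mean blood pressure was followed over time to beyond 24 h post-dose and compared with a negative control group. Significance was set at p<0.05 and p<0.01.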

[17] = Acute toxicity in ICR mouse assessed as mortality at 480 mg/kg, ig administered daily for 2 weeks measured during compound dosing; assay type: organism-based; conditions: in vivo, po; outline: as §4
[18] = Acute toxicity in ICR mouse assessed as mortality at 937 mg/kg, ig administered daily for 2 weeks measured during compound dosing; assay type: organism-based; conditions: in vivo, po; outline: as §4
Mus musculus [19] = test: Acute toxicity in ICR mouse assessed as mobility at 307.20 mg/kg, ig administered daily for 2 weeks measured during compound dosing; assay type: organism-based; conditions: in vivo, po, 307.2 mg/kg, 336 h; outline: as §4
[20] = Acute toxicity in ICR mouse assessed as mortality at 600 mg/kg, ig administered daily for 2 weeks measured during compound dosing; assay type: organism-based; conditions: in vivo, po; outline: as §4
Mus musculus [21] = test: Acute toxicity in ICR mouse assessed as respiratory movements at 307.20 mg/kg, ig administered daily for 2 weeks measured during compound dosing; assay type: organism-based; conditions: in vivo, po, 307.2 mg/kg, 336 h; outline: as §4
Mus musculus [22] = test: Acute toxicity in ICR mouse assessed as skin changes at 384 mg/kg, ig administered daily for 2 weeks measured during compound dosing; assay type: organism-based; conditions: in vivo, po, 336 h; outline: as §4
Mus musculus [23] = test: Acute toxicity in ICR mouse assessed as pathological changes in organs and tissues at 307.20 to 937, ig administered daily for 2 weeks measured on fifteenth day; assay type: organism-based; conditions: in vivo, po, 336 h
Mus musculus [24] = test: Acute toxicity in ICR mouse assessed as aggressiveness at 307.20 mg/kg, ig administered daily for 2 weeks measured during compound dosing; assay type: organism-based; conditions: in vivo, po, 307.2 mg/kg, 336 h; outline: as §4
Mus musculus [25] = test: Acute toxicity in ICR mouse assessed as obvious untoward reaction at 307.20 to 937, ig administered daily for 2 weeks during compound dosing; assay type: organism-based; conditions: in vivo, po, 336 h; outline: as §4

For `CCCCCc1nc2c(C)cc(-c3nc4ccccc4n3C)cc2n1Cc1ccc2c(ccn2-c2ccccc2C(=O)O)c1`, the IC50 [1] was 0.92 nM, the Ki [1] was 0.67 nM and the Activity (Rattus norvegicus [2]) was “Dose-dependent effect”. The Activity (Rattus norvegicus [3]) was 53 mmHg.

With `CCCc1nc2c(C)cc(-c3nc4ccccc4n3C)cc2n1Cc1ccc(-c2ccccc2C(=O)O)cc1` [TELMISARTAN] the IC50 [1] was 3.8 nM, the Ki [1] was 2.75 nM and the Activity (Rattus norvegicus [2]) was “Dose-dependent effect”. For the same compound, the Activity (Rattus norvegicus [3]) was “Active”.

With `CCCCc1nc2c(C)cc(-c3nc4ccccc4n3C)cc2n1Cc1ccc2c(ccn2-c2ccccc2C(=O)O)c1` the IC50 [1] was 2.23 nM, the Ki [1] was 1.39 nM and the Activity (Rattus norvegicus [2]) was “Dose-dependent effect”. For the same compound, the Activity (Rattus norvegicus [4]) was “Active” and the Activity (Rattus norvegicus [3]) was “Active”.

For `CCCc1nc2c(C)cc(-c3nc4ccccc4n3C)cc2n1Cc1cccc2c1ccn2-c1ccccc1-c1nnn[nH]1`, the IC50 [1] was 3.39 nM, the Ki [1] was 2.12 nM and the Activity (Rattus norvegicus [2]) was “Dose-dependent effect”. The Activity (Rattus norvegicus [4]) was “Active” and the Activity (Rattus norvegicus [3]) was “Active”.

In the case of `CCCCc1nc2c(C)cc(-c3ccccn3)cc2n1Cc1cccc2c1ccn2-c1ccccc1C(=O)O`, the IC50 [1] is reported as 5.63 nM, the Ki [1] is reported as 4.08 nM and the Activity (Rattus norvegicus [2]) is reported as “Dose-dependent effect”. For the same compound, the Activity (Rattus norvegicus [4]) was “Active” and the Activity (Rattus norvegicus [3]) was “Active”.

With `CCCCc1nc2c(C)cc(-c3ccccn3)cc2n1Cc1ccc2c(ccn2-c2ccccc2C(=O)O)c1` the IC50 [1] was 5.61 nM, the Ki [1] was 4.06 nM and the Activity (Rattus norvegicus [2]) was “Dose-dependent effect”. For the same compound, the Activity (Rattus norvegicus [4]) was “inactive” and the Activity (Rattus norvegicus [3]) was “inactive”.

In the case of `CCCCCc1nc2c(C)cc(-c3nc4ccccc4n3C)cc2n1Cc1cccc2c1ccn2-c1ccccc1C(=O)O`, the IC50 [1] is reported as 11.3 nM, the Ki [1] is reported as 7.06 nM and the Activity (Rattus norvegicus [2]) is reported as “Dose-dependent effect”. The Activity (Rattus norvegicus [4]) was “inactive” and the Activity (Rattus norvegicus [3]) was “inactive”.

In the case of `CCc1nc2c(C)cc(-c3ccccn3)cc2n1Cc1ccc2c(ccn2-c2ccccc2C(=O)O)c1`, the IC50 [1] is reported as 1.17 nM, the Ki [1] is reported as 0.84 nM and the Activity (Rattus norvegicus [2]) is reported as “Dose-dependent effect”. The Activity (Rattus norvegicus [3]) was 42 mmHg.

For `Cc1cc(-c2nc3ccccc3n2C)cc2c1nc(C)n2Cc1ccc2c(ccn2-c2ccccc2C(=O)O)c1`, the IC50 [1] was 8.25 nM, the Ki [1] was 5.13 nM and the Activity (Rattus norvegicus [2]) was “Dose-dependent effect”. The Activity (Rattus norvegicus [3]) was 44 mmHg.

With `CCCc1nc2c(C)cc(-c3nc4ccccc4n3C)cc2n1Cc1ccc2c(ccn2-c2ccccc2C(=O)O)c1` the IC50 [1] was 3.76 nM, the Ki [1] was 2.35 nM and the Activity (Rattus norvegicus [2]) was “Dose-dependent effect”. For the same compound, the Activity (Rattus norvegicus [4]) was “Active” and the Activity (Rattus norvegicus [3]) was “Active”.

For `CCCCc1nc(Cl)c(CO)n1Cc1ccc(-c2ccccc2-c2nnn[nH]2)cc1` [LOSARTAN], the IC50 [1] was 20.1 nM, the Ki [1] was 13.1 nM and the Activity (Rattus norvegicus [2]) was “Dose-dependent effect”. It also gave an Activity (Rattus norvegicus [3]) of 43 mmHg.

With `CCCCc1nc2c(C)cc(-c3nc4ccccc4n3C)cc2n1Cc1cccc2c1ccn2-c1ccccc1C(=O)O` the IC50 [1] was 2.61 nM, the Ki [1] was 1.63 nM and the Activity (Rattus norvegicus [2]) was “Dose-dependent effect”. For the same compound, the Activity (Rattus norvegicus [4]) was “inactive” and the Activity (Rattus norvegicus [3]) was “inactive”.

For `Cc1cc(-c2nc3ccccc3n2C)cc2c1nc(C)n2Cc1cccc2c1ccn2-c1ccccc1C(=O)O`, the IC50 [1] was 7.46 nM, the Ki [1] was 4.66 nM and the Activity (Rattus norvegicus [2]) was “Dose-dependent effect”. The Activity (Rattus norvegicus [4]) was “inactive” and the Activity (Rattus norvegicus [3]) was “inactive”.

For `CCc1nc2c(C)cc(-c3nc4ccccc4n3C)cc2n1Cc1ccc2c(ccn2-c2ccccc2C(=O)O)c1`, the IC50 [1] was 13.1 nM, the Ki [1] was 8.16 nM and the Activity (Rattus norvegicus [2]) was “Dose-dependent effect”. For the same compound, the Activity (Rattus norvegicus [4]) was “inactive” and the Activity (Rattus norvegicus [3]) was “inactive”.

In the case of `CCc1nc2c(C)cc(-c3nc4ccccc4n3C)cc2n1Cc1cccc2c1ccn2-c1ccccc1C(=O)O`, the IC50 [1] is reported as 1.83 nM, the Ki [1] is reported as 1.14 nM and the Activity (Rattus norvegicus [2]) is reported as “Dose-dependent effect”. For the same compound, the Activity (Rattus norvegicus [4]) was “Active” and the Activity (Rattus norvegicus [3]) was “Active”.

In the case of `CCCc1nc2c(C)cc(-c3ccccn3)cc2n1Cc1ccc2c(ccn2-c2ccccc2C(=O)O)c1`, the IC50 [1] is reported as 3.27 nM, the Ki [1] is reported as 2.37 nM and the Activity (Rattus norvegicus [2]) is reported as “Dose-dependent effect”. It also gave an Activity (Rattus norvegicus [3]) of 43 mmHg.

For `CCCc1nc2c(C)cc(-c3ccccn3)cc2n1Cc1cccc2c1ccn2-c1ccccc1C(=O)O`, the IC50 [1] was 4.7 nM, the Ki [1] was 3.4 nM and the Activity (Rattus norvegicus [2]) was “Dose-dependent effect”. For the same compound, the Activity (Rattus norvegicus [4]) was “Active” and the Activity (Rattus norvegicus [3]) was “Active”.

In the case of `CCc1nc2c(C)cc(-c3ccccn3)cc2n1Cc1cccc2c1ccn2-c1ccccc1C(=O)O`, the IC50 [1] is reported as 3.55 nM, the Ki [1] is reported as 2.57 nM and the Activity (Rattus norvegicus [2]) is reported as “Dose-dependent effect”. For the same compound, the Activity (Rattus norvegicus [4]) was “Active” and the Activity (Rattus norvegicus [3]) was “Active”.

In the case of `CCCc1nc2c(C)cc(-c3nc4ccccc4n3C)cc2n1Cc1cccc2c1ccn2-c1ccccc1C(=O)O`, the Activity (Mus musculus [5]) is reported as “Non-toxic”, the mortality at 336 h [6] is reported as 0% and the LD50 at 336 h [7] is reported as 526 mg/kg. The Activity (Mus musculus [8]) was “Non-toxic”, the Activity (Mus musculus [9]) was “Non-toxic” and the Activity (Mus musculus [10]) was “Non-toxic”. For the same compound, the Activity (Rattus norvegicus [11]) was 64 mmHg, the IC50 [1] was 0.36 nM and the Ki [1] was 0.23 nM. The Activity (Rattus norvegicus [2]) was “Dose-dependent effect”, the mortality at 336 h [12] was 10% and the Activity (Mus musculus [13]) was “Non-toxic”. For the same compound, the mortality at 336 h [14] was 90%, the Activity (Mus musculus [15]) was “Toxic” and the Activity (Rattus norvegicus [16]) was “Dose-dependent effect”. For the same compound, the Activity (Rattus norvegicus [4]) was “Active”, the mortality at 336 h [17] was 50% and the Activity (Rattus norvegicus [3]) was “Active”. For the same compound, the mortality at 336 h [18] was 100%, the Activity (Mus musculus [19]) was “Non-toxic” and the mortality at 336 h [20] was 60%. The Activity (Mus musculus [21]) was “Non-toxic”, the Activity (Mus musculus [22]) was “Non-toxic” and the Activity (Mus musculus [23]) was “Non-toxic”. The Activity (Mus musculus [24]) was “Non-toxic” and the Activity (Mus musculus [25]) was “Non-toxic”.
